Data: ChEMBL document CHEMBL1124102, “Synthesis and biodistribution of 99mTc-labeled piperidinyl bis(aminoethanethiol) complexes: potential brain perfusion imaging agents for single photon emission computed tomography” (J Med Chem, 1988)

Key:
Rattus norvegicus [1] = assay: Brain Uptake of compound was measured after 2 min of administration; format: functional, organism-based
Summary of the method: (§1)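 Tc-99m complex injected into rats, three per time point. At set times, 1 mL blood was drawn by cardiac puncture and the animal was killed by cardiectomy. Organs were excised, weighed and gamma-counted. Percent dose per organ came from comparing tissue counts with dilutions of the injected dose, reported as the mean with the range across the three rats.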

[2] = Ratio of brain dose per gram to the blood dose per gram measured at 15 min; format: functional, tissue-based
Summary of the method: (§2)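 Rats (three per time point) were given the Tc-99m complex, then sampled by cardiac puncture, killed, and had organs excised and gamma-counted against injected-dose dilutions. Percent dose/organ was converted to percent dose/gram using mean organ weights (brain 1.65 g; blood 18 g). The ratio is (brain dose/gram)/(blood dose/gram).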

[3] = Ratio of brain dose per gram to the blood dose per gram measured at 2 min; format: functional, tissue-based; summary of the method: as §2
Rattus norvegicus [4] = assay: Brain Uptake of compound was measured after 15 min of administration; format: functional, organism-based; summary of the method: as §1

In the case of “Tc-labeled 3,3,10,10-tetramethyl-6-(2,6-dimethylhexahydro-1-pyridinylmethyl)-1-acetone2,11-dithia-5-azonia-8-azatricyclo[6.3.0.01,5]undecane (isomer)”, the Uptake value (Rattus norvegicus [1]) is reported as 1.19, the Ratio [2] is reported as 2.07 and the Ratio [3] is reported as 1.98. The Uptake value (Rattus norvegicus [4]) was 0.54.

With “Tc-labeled 3,3,10,10-tetramethyl-6-(2-methylhexahydro-1-pyridinylmethyl)-1-acetone2,11-dithia-5-azonia-8-azatricyclo[6.3.0.01,5]undecane (isomer)” the Uptake value (Rattus norvegicus [1]) was 1.8, the Ratio [2] was 3.84 and the Ratio [3] was 4.96. For the same substance, the Uptake value (Rattus norvegicus [4]) was 0.54.

Substance “Tc-labeled 3,3,10,10-tetramethyl-6-(2-methylhexahydro-1-pyridinylmethyl)-1-acetone2,11-dithia-5-azonia-8-azatricyclo[6.3.0.01,5]undecane” has an Uptake value (Rattus norvegicus [1]) of 0.61, a Ratio [2] of 1.84 and a Ratio [3] of 1.06. For the same substance, the Uptake value (Rattus norvegicus [4]) was 0.35.
